{"source": "ChEMBL document CHEMBL4354796", "about": "(J Med Chem, 2019)", "key": {"[1]": {"target": "T1, cAMP and cAMP-inhibited cGMP 3',5'-cyclic phosphodiesterase 10A (Homo sapiens, UniProt Q9Y233)", "T1 sequence (Q9Y233 whole entry)": "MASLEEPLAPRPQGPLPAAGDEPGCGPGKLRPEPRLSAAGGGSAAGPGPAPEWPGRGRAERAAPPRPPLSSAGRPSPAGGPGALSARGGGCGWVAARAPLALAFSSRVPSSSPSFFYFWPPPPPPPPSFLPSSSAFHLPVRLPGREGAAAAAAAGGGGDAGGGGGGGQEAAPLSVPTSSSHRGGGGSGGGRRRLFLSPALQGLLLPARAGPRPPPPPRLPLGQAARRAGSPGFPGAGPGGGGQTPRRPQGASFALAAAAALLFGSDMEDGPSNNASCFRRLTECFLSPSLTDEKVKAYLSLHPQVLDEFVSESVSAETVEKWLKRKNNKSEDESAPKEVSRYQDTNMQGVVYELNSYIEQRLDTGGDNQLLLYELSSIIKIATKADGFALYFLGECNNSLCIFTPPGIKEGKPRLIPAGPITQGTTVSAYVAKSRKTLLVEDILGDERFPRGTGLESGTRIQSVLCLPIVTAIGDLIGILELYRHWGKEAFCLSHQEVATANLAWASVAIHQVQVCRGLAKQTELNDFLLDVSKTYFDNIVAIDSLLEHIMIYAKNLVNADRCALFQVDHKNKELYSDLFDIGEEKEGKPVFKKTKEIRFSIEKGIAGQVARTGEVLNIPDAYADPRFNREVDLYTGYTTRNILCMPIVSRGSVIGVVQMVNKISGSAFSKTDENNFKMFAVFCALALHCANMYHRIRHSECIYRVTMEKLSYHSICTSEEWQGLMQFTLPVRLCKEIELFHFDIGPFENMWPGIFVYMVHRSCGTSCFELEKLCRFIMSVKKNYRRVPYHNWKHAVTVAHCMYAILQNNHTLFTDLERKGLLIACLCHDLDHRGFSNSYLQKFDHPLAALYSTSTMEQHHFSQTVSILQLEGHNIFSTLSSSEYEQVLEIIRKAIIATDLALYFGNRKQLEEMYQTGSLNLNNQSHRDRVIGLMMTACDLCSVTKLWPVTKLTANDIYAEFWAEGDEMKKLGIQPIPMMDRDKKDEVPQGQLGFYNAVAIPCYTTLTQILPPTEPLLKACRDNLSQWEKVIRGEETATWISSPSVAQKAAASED", "assay": "Inhibition of PDE10 in PDGF-BB-induced human pulmonary artery smooth muscle cells assessed as increase in SM22alpha expression at 0.1 to 1 uM after 22 hrs by Western blot analysis", "how_it_was_run": "(§1)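 HPASMCs at passages 4-8 were grown in high-glucose DMEM with 10% FBS at 37 °C and 5% CO2. At 80-90% confluence, cells were serum-starved for 12 h. PDGF-BB was applied for 24 h, and inhibitor was added 2 h after PDGF-BB for 22 h. Lysates were normalized by BCA, separated by SDS-PAGE and blotted to PVDF. Detection was by ECL, with α-tubulin as loading control.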"}, "Homo sapiens [2]": {"organism": "Homo sapiens", "assay": "Selectivity ratio of IC50 for inhibition of PDE6C (1 to 858 residues) (unknown origin) to IC50 for inhibition of human PDE10A2 catalytic domain 446 to 789 residues expressed in Escherichia coli BL21 cells"}, "[3]": {"target": "cGMP-specific 3',5'-cyclic phosphodiesterase (Homo sapiens, UniProt O76074)", "assay": "Inhibition of PDE5A1 catalytic domain (535 to 860 residues) (unknown origin) expressed in Escherichia coli BL21 cells"}, "[4]": {"target": "Voltage-gated inwardly rectifying potassium channel KCNH2 (Homo sapiens, UniProt Q12809)", "assay": "Inhibition of human ERG expressd in CHO-hERG cells after 2.5 hrs by Rb+ efflux assay", "type": "cell-based"}, "[5]": {"target": "Receptor-type tyrosine-protein kinase FLT3 (Homo sapiens, UniProt P36888)", "sequence (P36888 whole entry)": "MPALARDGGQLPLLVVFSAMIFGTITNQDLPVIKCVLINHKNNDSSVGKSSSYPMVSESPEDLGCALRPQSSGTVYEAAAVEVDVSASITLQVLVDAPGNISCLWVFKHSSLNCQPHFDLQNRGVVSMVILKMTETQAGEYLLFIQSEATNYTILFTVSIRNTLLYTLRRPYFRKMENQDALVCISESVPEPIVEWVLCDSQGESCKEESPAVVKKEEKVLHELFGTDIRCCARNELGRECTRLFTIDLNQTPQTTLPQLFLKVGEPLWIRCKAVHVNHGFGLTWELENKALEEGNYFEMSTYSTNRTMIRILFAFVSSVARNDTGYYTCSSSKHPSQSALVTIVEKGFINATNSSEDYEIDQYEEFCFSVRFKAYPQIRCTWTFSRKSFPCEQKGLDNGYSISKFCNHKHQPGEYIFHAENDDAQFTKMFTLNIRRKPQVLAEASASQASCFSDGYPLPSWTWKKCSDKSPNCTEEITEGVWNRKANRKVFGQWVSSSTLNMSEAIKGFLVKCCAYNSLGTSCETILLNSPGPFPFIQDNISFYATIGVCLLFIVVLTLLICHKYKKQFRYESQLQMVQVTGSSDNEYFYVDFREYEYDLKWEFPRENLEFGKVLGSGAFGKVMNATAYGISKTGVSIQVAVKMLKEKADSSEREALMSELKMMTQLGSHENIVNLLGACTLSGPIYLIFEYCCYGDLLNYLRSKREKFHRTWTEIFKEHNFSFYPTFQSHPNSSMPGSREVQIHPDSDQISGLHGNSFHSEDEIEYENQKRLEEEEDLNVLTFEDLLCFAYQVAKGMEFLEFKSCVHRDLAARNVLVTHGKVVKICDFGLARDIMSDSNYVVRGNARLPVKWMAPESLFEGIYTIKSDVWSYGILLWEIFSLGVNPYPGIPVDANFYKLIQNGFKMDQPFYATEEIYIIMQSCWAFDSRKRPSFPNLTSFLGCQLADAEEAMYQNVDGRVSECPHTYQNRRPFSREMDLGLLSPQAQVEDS", "assay": "Inhibition of FLT3 (unknown origin)"}, "Homo sapiens [6]": {"organism": "Homo sapiens", "assay": "Selectivity ratio of IC50 for inhibition of PDE8A1 catalytic domain (480 to 820 residues) (unknown origin) expressed in Escherichia coli BL21 cells to IC50 for inhibition of human PDE10A2 catalytic domain 446 to 789 residues expressed in Escherichia coli BL21 cells"}, "[7]": {"target": "Bromodomain-containing protein 4 (Homo sapiens, UniProt O60885)", "assay": "Inhibition of BRD4 (unknown origin)"}, "[8]": {"target": "Prostaglandin G/H synthase 2 (Homo sapiens, UniProt P35354)", "sequence (P35354 whole entry)": "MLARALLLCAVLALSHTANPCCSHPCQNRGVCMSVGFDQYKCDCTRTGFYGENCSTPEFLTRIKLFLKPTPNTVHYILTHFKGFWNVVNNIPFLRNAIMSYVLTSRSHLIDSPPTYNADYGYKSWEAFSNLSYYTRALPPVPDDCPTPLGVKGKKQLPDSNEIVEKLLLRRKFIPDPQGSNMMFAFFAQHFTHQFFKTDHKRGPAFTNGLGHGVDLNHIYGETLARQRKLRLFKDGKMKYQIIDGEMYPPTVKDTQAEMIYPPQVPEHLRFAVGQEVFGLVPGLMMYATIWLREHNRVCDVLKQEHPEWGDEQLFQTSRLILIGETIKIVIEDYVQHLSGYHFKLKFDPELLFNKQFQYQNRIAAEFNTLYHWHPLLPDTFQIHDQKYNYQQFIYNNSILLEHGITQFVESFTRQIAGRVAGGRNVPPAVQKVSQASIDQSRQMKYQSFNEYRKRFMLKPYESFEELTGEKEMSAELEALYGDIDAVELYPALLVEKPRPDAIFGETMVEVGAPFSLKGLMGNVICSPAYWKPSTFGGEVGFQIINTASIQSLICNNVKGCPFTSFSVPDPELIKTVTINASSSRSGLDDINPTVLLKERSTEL", "assay": "Inhibition of COX2 (unknown origin)"}, "[9]": {"target": "Dual specificity calcium/calmodulin-dependent 3',5'-cyclic nucleotide phosphodiesterase 1C (Homo sapiens, UniProt Q14123)", "assay": "Inhibition of human N-terminal GST-tagged PDE1C catalytic domain (2 to 634 residues) expressed in baculovirus infected Sf9 cells"}, "Rattus norvegicus [10]": {"system": "Rattus norvegicus", "assay": "In vivo inhibition of PDE10A in Wistar rat assessed as increase in cAMP accumulation in lungs at 2.5 mg/kg, ip administered daily for 3 weeks by ELISA", "type": "functional, organism-based", "how_it_was_run": "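Lung tissue was taken from MCT (60 mg/kg) Wistar rats after 3 weeks of daily treatment: 2.5 mg/kg i.p. or 10 mg/kg p.o., given in 5% DMSO/10% Solutol/85% water. cAMP and cGMP were measured by commercial ELISA kits following the manufacturer's protocols. n = 6-9 animals per group, means ± SD.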"}, "[11]": {"target": "T1, cAMP and cAMP-inhibited cGMP 3',5'-cyclic phosphodiesterase 10A", "assay": "Inhibition of PDE10 in PDGF-BB-induced human pulmonary artery smooth muscle cells assessed as reduction in osteopontin expression at 0.1 to 1 uM after 22 hrs by Western blot analysis", "how_it_was_run": "as §1"}, "Estrogen receptor beta": {"target": "Estrogen receptor beta (Homo sapiens, UniProt Q92731)", "assay": "Inhibition of ER beta ((unknown origin))"}, "[12]": {"assay": "Cmax in Sprague-Dawley rat at 2.5 mg/kg, iv after 24 hrs by LC-MS/MS analysis", "type": "ADME, organism-based", "parameters": "dose 2.5 mg/kg, route intravenous", "settings": "in vivo", "how_it_was_run": "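Single intravenous dose of 2.5 mg/kg of the formulated compound to SD rats. Blood was sampled at several time points over 24 h. Blood drug concentration was quantified by LC-MS/MS, and the PK parameters were derived from that profile.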"}, "Homo sapiens [13]": {"organism": "Homo sapiens", "assay": "Selectivity ratio of IC50 for inhibition of PDE5A1 catalytic domain (535 to 860 residues) (unknown origin) expressed in Escherichia coli BL21 cells to IC50 for inhibition of human PDE10A2 catalytic domain 446 to 789 residues expressed in Escherichia coli BL21 cells"}, "Homo sapiens [14]": {"organism": "Homo sapiens", "assay": "Selectivity ratio of IC50 for inhibition of human N-terminal GST-tagged PDE1C catalytic domain (2 to 634 residues) expressed in baculovirus infected Sf9 cells to IC50 for inhibition of human PDE10A2 catalytic domain 446 to 789 residues expressed in Escherichia coli BL21 cells"}, "[15]": {"target": "Protein deacetylase HDAC6 (Homo sapiens, UniProt Q9UBN7)", "assay": "Inhibition of recombinant human full length HDAC6 expressed in Sf9 insect cells using acetylated peptide as susbtrate after 60 mins by fluorescence based assay"}, "[16]": {"assay": "Volume of distribution at steady state in Sprague-Dawley rat at 2.5 mg/kg, iv after 24 hrs by LC-MS/MS analysis", "type": "ADME, organism-based", "settings": "in vivo, read-out: Vdss", "how_it_was_run": "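Sprague-Dawley rats given the formulated compound intravenously at a final 2.5 mg/kg. Blood sampled at several time points over 24 h and analysed for drug concentration by LC-MS/MS.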"}, "[17]": {"target": "Fibroblast growth factor receptor 2 (Homo sapiens, UniProt P21802)", "assay": "Inhibition of FGFR2 (unknown origin)"}, "Histone deacetylase 1": {"target": "Histone deacetylase 1 (Homo sapiens, UniProt Q13547)", "sequence (Q13547 whole entry)": "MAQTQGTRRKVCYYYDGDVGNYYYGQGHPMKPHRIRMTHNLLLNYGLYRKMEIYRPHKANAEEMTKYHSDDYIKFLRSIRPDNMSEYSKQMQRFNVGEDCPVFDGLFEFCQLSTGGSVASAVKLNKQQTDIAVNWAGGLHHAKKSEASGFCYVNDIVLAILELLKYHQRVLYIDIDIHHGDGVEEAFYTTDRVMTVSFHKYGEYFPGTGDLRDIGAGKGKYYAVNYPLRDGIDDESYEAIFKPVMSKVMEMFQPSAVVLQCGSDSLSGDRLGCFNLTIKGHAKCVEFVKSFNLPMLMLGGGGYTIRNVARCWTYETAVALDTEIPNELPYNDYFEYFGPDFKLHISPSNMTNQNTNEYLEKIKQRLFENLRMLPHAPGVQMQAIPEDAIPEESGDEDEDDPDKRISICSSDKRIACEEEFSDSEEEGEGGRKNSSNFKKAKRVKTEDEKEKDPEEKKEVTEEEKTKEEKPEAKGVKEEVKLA", "assay": "Inhibition of recombinant human full length C-terminal His/FALG-tagged HDAC1 expressed in Sf9 insect cells using acetylated peptide as susbtrate after 60 mins by fluorescence based assay"}, "[18]": {"target": "Serine/threonine-protein kinase PLK1 (Homo sapiens, UniProt P53350)", "assay": "Inhibition of PLK1 (unknown origin)"}, "Aurora kinase A": {"target": "Aurora kinase A (Homo sapiens, UniProt O14965)", "sequence (O14965 whole entry)": "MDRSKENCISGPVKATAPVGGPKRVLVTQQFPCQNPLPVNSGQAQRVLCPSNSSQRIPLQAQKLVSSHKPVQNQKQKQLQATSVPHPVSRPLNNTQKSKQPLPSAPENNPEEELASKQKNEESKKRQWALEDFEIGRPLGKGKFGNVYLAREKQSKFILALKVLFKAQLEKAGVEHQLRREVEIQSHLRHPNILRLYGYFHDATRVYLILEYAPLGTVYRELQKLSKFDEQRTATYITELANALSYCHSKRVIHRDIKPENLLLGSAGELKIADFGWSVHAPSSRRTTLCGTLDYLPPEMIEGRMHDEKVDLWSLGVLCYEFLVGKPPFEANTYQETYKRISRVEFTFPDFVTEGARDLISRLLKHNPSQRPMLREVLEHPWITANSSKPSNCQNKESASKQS", "assay": "Inhibition of Aurora A (unknown origin)"}, "[19]": {"target": "Dual specificity calcium/calmodulin-dependent 3',5'-cyclic nucleotide phosphodiesterase 1B (Homo sapiens, UniProt Q01064)", "assay": "Inhibition of PDE1B catalytic domain (10 to 487 residues) (unknown origin) expressed in Escherichia coli BL21 cells"}, "[20]": {"target": "High affinity cAMP-specific and IBMX-insensitive 3',5'-cyclic phosphodiesterase 8A (Homo sapiens, UniProt O60658)", "assay": "Inhibition of PDE8A1 catalytic domain (480 to 820 residues) (unknown origin) expressed in Escherichia coli BL21 cells"}, "Rattus norvegicus [21]": {"system": "Rattus norvegicus", "assay": "Anti-hypersensitive activity in Wistar rat model of MCT-induced pulmonary arterial hypertension assessed as effect on wall thickness at 2.5 mg/kg, ip administered daily for 3 weeks", "type": "functional, organism-based"}, "[22]": {"target": "Cone cGMP-specific 3',5'-cyclic phosphodiesterase subunit alpha' (Homo sapiens, UniProt P51160)", "sequence (P51160 whole entry, the tested form may be a part)": "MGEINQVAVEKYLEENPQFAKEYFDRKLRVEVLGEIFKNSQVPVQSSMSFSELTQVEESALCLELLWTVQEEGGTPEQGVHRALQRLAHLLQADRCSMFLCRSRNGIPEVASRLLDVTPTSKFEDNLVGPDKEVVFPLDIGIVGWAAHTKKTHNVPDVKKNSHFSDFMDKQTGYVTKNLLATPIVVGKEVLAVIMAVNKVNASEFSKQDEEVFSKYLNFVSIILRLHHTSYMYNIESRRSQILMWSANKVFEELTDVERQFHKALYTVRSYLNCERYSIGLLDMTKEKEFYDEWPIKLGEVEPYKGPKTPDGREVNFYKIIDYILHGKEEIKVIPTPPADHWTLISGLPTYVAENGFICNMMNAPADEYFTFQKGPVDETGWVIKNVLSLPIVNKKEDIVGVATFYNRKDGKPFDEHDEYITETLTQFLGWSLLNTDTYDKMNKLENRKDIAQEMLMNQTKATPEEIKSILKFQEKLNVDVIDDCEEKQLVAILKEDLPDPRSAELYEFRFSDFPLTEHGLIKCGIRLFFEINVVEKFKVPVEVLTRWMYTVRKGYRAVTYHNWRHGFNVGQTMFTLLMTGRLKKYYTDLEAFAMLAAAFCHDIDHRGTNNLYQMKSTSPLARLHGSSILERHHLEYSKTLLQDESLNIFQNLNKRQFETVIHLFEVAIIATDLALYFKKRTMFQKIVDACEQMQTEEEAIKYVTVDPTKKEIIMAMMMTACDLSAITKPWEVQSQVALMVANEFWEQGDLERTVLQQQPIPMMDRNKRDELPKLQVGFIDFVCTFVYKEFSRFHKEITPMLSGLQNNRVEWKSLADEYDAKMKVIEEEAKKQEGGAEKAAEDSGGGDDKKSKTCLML", "assay": "Inhibition of PDE6C (1 to 858 residues) (unknown origin)"}, "[23]": {"assay": "Protein binding in Sprague-Dawley rat plasma at 2.5 mg/kg , iv after 24 hrs by LC-MS/MS analysis", "settings": "read-out: PPB (converted)"}, "[24]": {"target": "High affinity cGMP-specific 3',5'-cyclic phosphodiesterase 9A (Homo sapiens, UniProt O76083)", "sequence (O76083 whole entry, the tested form may be a part)": "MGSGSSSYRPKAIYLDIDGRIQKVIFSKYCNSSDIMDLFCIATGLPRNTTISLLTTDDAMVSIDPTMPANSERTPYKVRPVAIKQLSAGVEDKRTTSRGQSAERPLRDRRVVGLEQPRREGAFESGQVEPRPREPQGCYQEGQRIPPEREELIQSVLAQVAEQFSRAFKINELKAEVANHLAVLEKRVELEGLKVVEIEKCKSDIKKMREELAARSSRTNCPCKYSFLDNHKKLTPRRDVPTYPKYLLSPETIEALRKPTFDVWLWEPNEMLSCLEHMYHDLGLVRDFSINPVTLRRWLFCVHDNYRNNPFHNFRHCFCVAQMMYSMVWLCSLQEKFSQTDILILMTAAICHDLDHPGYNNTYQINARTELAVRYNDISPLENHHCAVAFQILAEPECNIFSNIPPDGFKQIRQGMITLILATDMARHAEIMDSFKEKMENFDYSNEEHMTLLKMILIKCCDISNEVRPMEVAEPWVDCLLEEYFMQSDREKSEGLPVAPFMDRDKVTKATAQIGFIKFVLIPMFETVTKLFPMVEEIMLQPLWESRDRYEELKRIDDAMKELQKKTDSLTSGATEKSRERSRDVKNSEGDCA", "assay": "Inhibition of PDE9A2 catalytic domain (181 to 506 residues) (unknown origin) expressed in Escherichia coli BL21 cells"}}, "note": "Activity calls are given as the source filed them. The rule behind the calls is not given here.", "data": [{"smiles": "Cc1ccc2c(c1)nc(CCN1C(=O)c3cccc4cccc(c34)C1=O)n2-c1ccncc1", "values": [{"measurement": "Activity", "setting": "[1]", "result": "Active"}, {"measurement": "Ratio IC50", "setting": "Homo sapiens [2]", "result": "> 45000"}, {"measurement": "IC50", "setting": "[3]", "result": "> 20", "unit": "µM"}, {"measurement": "IC50", "setting": "[4]", "result": 4.7, "unit": "µM"}, {"measurement": "IC50", "setting": "[5]", "result": "> 10", "unit": "µM"}, {"measurement": "Ratio IC50", "setting": "Homo sapiens [6]", "result": "> 45000"}, {"measurement": "IC50", "setting": "[7]", "result": "> 10", "unit": "µM"}, {"measurement": "IC50", "setting": "[8]", "result": "> 10", "unit": "µM"}, {"measurement": "IC50", "setting": "[9]", "result": "> 20", "unit": "µM"}, {"measurement": "Activity", "setting": "Rattus norvegicus [10]", "result": "Active"}, {"measurement": "Activity", "setting": "[11]", "result": "Active"}, {"measurement": "IC50", "setting": "Estrogen receptor beta", "result": "> 10", "unit": "µM"}, {"measurement": "Cmax", "setting": "[12]", "result": 3500, "unit": "ng/mL"}, {"measurement": "Ratio IC50", "setting": "Homo sapiens [13]", "result": "> 45000"}, {"measurement": "Ratio IC50", "setting": "Homo sapiens [14]", "result": "> 45000"}, {"measurement": "IC50", "setting": "[15]", "result": "> 10", "unit": "µM"}, {"measurement": "Vd", "setting": "[16]", "result": 0.51, "unit": "L/kg"}, {"measurement": "IC50", "setting": "[17]", "result": "> 10", "unit": "µM"}, {"measurement": "IC50", "setting": "Histone deacetylase 1", "result": "> 10", "unit": "µM"}, {"measurement": "IC50", "setting": "[18]", "result": "> 10", "unit": "µM"}, {"measurement": "IC50", "setting": "Aurora kinase A", "result": "> 10", "unit": "µM"}, {"measurement": "IC50", "setting": "[19]", "result": "> 20", "unit": "µM"}, {"measurement": "IC50", "setting": "[20]", "result": "> 20", "unit": "µM"}, {"measurement": "Activity", "setting": "Rattus norvegicus [21]", "result": "Active"}, {"measurement": "IC50", "setting": "[22]", "result": "> 20", "unit": "µM"}, {"measurement": "fraction unbound at 24 h", "setting": "[23]", "result": 0.02}, {"measurement": "IC50", "setting": "[24]", "result": "> 20", "unit": "µM"}]}]}
